The target in the assay is Voltage-dependent L-type calcium channel subunit alpha-1C (Oryctolagus cuniculus, UniProt P15381). The experiment in a line: Antagonist activity at rabbit voltage-dependent L-type calcium channel Cav1.2alpha-1C expressed in HEK293 cells by FLIPR assay. Summed up:
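HEK293 lines stably expressing rat CaV1.3α1D or rabbit CaV1.2α1C, with rat CaVβ3 and rat CaVα2δ-1 cDNAs used in construction. Calcium influx was read by Fluo-8 fluorescence on a FLIPR Tetra. […] The selectivity ratio is CaV1.3 IC50 over CaV1.2 IC50.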

Sequence of Voltage-dependent L-type calcium channel subunit alpha-1C (P15381 whole entry): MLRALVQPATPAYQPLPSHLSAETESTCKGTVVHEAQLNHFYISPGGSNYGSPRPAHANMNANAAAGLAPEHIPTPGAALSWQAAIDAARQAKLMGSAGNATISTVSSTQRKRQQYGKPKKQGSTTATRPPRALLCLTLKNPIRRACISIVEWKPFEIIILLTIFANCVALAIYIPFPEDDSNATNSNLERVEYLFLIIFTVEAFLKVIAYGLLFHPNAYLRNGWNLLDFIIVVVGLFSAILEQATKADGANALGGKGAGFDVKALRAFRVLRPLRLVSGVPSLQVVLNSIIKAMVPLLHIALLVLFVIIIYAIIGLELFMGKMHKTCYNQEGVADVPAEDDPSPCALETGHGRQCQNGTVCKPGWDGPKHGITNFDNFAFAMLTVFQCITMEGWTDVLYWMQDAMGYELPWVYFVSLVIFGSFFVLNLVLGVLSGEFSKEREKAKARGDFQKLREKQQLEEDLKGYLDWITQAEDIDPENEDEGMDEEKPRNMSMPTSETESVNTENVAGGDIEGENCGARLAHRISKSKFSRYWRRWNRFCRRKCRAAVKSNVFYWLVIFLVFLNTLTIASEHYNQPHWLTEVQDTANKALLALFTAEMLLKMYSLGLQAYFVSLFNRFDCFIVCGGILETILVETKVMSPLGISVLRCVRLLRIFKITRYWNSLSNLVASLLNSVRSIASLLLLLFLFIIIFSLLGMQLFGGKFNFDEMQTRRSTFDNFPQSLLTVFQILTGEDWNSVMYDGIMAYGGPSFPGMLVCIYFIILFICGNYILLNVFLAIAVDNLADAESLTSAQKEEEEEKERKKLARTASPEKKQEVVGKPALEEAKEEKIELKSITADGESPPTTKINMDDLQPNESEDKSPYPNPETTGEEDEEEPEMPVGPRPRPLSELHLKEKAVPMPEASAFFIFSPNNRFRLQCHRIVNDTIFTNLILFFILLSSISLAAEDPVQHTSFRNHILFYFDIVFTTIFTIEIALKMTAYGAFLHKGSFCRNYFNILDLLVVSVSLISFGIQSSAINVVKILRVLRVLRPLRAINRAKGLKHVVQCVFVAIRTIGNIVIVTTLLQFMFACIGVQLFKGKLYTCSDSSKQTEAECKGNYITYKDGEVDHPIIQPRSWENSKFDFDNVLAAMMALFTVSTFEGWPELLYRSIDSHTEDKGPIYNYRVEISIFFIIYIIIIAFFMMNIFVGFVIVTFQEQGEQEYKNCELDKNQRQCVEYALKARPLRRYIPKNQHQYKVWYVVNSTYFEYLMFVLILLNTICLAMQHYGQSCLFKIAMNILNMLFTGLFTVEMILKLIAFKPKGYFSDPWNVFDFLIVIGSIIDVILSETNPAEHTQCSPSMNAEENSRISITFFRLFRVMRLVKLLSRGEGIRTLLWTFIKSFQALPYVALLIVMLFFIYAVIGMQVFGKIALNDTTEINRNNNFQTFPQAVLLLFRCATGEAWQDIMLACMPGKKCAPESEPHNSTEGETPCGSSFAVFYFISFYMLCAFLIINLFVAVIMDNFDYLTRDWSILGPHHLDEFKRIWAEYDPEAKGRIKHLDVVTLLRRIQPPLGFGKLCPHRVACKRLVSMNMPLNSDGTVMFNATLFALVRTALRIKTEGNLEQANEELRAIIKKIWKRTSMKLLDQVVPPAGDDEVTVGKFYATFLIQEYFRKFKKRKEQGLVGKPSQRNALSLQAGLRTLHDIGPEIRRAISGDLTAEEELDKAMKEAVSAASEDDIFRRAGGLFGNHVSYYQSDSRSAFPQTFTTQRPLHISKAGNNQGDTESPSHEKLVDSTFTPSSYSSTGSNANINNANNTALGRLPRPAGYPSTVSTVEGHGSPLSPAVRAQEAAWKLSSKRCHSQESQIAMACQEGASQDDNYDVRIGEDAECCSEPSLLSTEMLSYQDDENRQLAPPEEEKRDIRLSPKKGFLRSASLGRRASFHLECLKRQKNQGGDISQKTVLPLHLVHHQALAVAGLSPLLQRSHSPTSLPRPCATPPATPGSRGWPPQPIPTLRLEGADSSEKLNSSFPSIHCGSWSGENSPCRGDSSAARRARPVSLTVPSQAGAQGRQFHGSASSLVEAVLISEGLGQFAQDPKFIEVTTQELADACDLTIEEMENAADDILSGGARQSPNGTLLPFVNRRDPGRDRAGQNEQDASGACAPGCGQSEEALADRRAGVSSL

`COC(=O)N1C(=O)N=C(C)C(C(=O)OC(C)C)[C@@H]1c1cccc([N+](=O)[O-])c1` (some centres not stated): the IC50 came to 2480 nM.

For the molecule `COC(=O)C1C(C)=NC(=O)N(C(=O)OC(C)C)C1c1cccc([N+](=O)[O-])c1` (configuration not stated), the IC50 is 2480 nM.

The record behind these values is BindingDB's records for doi:10.1016/j.bmc.2013.04.054 (Northwestern University, 2013).
